Test results from paper PMC10213863 (Cell Reports Medicine, 2023).

How the values were obtained:
TLR7 = biological target: T1, TLR7 (Mus musculus, UniProt P58681); assay: Chronic TLR7 activation in vivo assay; conditions: 129/Sv mice; R848 plus MHV370 vs R848 plus vehicle
T1 sequence (P58681 27-1050): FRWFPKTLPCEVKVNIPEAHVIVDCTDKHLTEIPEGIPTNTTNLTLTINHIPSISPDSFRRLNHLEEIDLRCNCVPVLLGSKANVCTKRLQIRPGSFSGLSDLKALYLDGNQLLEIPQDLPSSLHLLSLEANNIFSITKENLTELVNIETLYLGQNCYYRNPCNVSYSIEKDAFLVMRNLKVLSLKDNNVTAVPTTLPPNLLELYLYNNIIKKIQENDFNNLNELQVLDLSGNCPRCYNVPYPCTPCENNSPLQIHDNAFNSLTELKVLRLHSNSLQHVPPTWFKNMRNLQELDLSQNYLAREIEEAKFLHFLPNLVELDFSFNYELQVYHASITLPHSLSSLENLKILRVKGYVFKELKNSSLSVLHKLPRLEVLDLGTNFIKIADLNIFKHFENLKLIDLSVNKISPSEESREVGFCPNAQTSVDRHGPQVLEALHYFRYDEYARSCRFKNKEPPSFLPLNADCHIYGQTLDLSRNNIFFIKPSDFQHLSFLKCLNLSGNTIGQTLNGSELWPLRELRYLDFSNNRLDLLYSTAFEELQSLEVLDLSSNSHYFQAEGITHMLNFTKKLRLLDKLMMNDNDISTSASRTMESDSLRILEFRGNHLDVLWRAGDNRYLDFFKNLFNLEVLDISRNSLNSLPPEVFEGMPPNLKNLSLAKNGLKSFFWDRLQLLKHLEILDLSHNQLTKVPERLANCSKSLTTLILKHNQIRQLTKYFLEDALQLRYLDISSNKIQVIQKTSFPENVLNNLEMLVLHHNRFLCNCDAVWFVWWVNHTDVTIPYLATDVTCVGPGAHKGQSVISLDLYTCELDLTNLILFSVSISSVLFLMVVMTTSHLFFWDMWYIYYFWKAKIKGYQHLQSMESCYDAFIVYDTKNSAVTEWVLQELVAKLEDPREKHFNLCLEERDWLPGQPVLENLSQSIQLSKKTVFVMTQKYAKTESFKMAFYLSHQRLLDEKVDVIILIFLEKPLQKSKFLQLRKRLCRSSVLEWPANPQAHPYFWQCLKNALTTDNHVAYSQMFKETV
How it was run: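 129/Sv mice (5 per group) received R848 i.p. at 2.5 mg/kg daily for 14 days. From day 7, groups were dosed orally b.i.d. with test compound at 15 mg/kg or with vehicle. Naive mice served as reference. Blood RNA-seq counts were filtered (≥10 counts per million in ≥4 samples) and TMM-normalized in edgeR. Differential expression was analysed with limma.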

TLR8 [1] = biological target: T2, TLR8 (Homo sapiens, UniProt Q9NR97); assay: Human PBMC assay, ssRNA-induced TNF; assay type: cell-based
T2 sequence (Q9NR97 27-1041): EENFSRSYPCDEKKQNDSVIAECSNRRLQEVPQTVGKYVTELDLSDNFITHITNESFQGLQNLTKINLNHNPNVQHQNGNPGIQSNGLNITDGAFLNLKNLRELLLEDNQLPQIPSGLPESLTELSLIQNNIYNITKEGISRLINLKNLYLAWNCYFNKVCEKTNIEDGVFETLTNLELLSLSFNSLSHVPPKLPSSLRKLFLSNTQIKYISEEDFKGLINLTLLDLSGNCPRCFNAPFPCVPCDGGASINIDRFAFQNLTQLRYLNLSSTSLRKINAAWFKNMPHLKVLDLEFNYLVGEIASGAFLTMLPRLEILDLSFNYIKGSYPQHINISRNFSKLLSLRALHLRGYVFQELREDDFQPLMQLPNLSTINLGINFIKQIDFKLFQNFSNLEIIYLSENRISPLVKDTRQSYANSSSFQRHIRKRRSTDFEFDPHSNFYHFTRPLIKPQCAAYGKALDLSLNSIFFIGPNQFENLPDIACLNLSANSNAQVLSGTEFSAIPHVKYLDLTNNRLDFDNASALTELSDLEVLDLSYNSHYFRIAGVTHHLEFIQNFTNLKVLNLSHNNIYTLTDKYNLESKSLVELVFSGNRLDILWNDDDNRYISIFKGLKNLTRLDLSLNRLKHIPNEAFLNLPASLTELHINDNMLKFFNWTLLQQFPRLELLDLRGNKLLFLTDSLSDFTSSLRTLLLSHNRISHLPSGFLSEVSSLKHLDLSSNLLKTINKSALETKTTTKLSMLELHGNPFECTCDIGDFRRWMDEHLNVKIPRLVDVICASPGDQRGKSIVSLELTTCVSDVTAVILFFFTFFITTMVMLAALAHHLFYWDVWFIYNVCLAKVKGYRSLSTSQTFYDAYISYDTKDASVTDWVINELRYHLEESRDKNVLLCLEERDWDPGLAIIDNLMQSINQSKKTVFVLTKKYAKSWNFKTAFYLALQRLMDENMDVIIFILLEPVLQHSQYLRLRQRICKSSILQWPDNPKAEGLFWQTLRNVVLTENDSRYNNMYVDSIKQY
How it was run: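 Human PBMCs were pre-incubated 30 min with test compound, then stimulated with the respective TLR or IL-1R agonist at doses from earlier work. Cytokines in supernatants were quantified by immunoassay. Viability across the dose range was checked by CellTiter-Glo.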

TLR8 [2] = biological target: T2, TLR8; assay: HEK293-NFkB-luciferase reporter cells transfected with TLR8, R848 stimulation; assay type: cell-based
How it was run: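 HEK293-NFkB-luciferase cells stably expressing HA-tagged human TLR7 or TLR8 were pre-treated 60 min at 37°C, 5% CO2 with increasing concentrations of test compound or 0.25% v/v DMSO. They were then stimulated 6 h with R848: 0.3 μM for TLR7, 4 μM for TLR8. Luciferase activity […] was read by Bright-Glo luminescence.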

With `Cc1cc(N2CCc3c(c(C)nn3CC34CCC(NC(=O)[C@@H]5COCCN5)(CC3)CC4)C2)c2cnn(C)c2n1` [MHV370, (S)-N-(4-((5-(1,6-dimethyl-1H-pyrazolo[3,4-b]pyridin-4-yl)-3-methyl-4,5,6,7-tetrahydro-1H-pyrazolo[4,3-c]pyridin-1-yl)methyl)bicyclo[2.2.2]octan-1-yl)morpholine-3-carboxamide] the “inflammatory pathways (ISGs, TLR and TNF pathways), gene set enrichment in blood” value (TLR7) was “all downregulated”, the IC50 (TLR8 [1]) was 0.07 ± 0.0074 µM and the IC50 (TLR8 [2]) was 0.0045 ± 0.0011 µM.
